“And” between values parts separate entries of the source, which are not always exact repeats. Identical values can stand only once.
system: HEK-293T; assay: Multiplex assay against HEK293T; format: toxicity, cell-based; conditions: human, 12 h, 1 µM, compound concentration 1 uM
Method in brief: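 Live cells were stained at seeding with Hoechst33342, BioTracker Green Microtubule Cytoskeleton Dye, MitoTracker Red and Annexin V Alexa Fluor 680. Following compound addition, they were imaged on a CQ1 microscope at 37°C and 5% CO2 and gated by CellPathfinder machine learning into Hoechst high-intensity objects or normal cells, with normal cells split into healthy, pyknosed or fragmented nuclei and pyknosed cells into mitotic or apoptotic. Tubulin, mitochondrial-mass and membrane-permeability phenotypes are per cents of healthy-nucleus cells.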

Compound | Population Apoptotic (%) | Population Fragmented Nuclei (%) | Population Healthy Nuclei (%) | Population Hoechst High Intensity Objects (%) | Population Membrane Permeable-Phenotype (%) | Population Mitochondria Different-Phenotype (%) | Population Mitotic Cells (%) | Population Normal (%) | Population Pyknosed Nuclei (%) | Total Cell Count
CC(C)[C@H](C(=O)Nc1ccc(C(=O)NO)cc1)c1ccccc1 [AR-42] | 11.9% and 3.88% | 1.31% and 2.38% | 54.83% and 20.83% | 0% and 0.59% | 0.95% and 0% | 22.38% and 11.43% | 88.1% and 96.12% | 100% and 99.41% | 43.86% and 76.79% | 383 and 169
O=C(Nc1c[nH]nc1-c1nc2cc(CN3CCOCC3)ccc2[nH]1)NC1CC1 [AT-9283] | 12.17% and 7.08% | 0.89% and 3.5% | 48% and 17.48% | 0% | 0.93% and 0% |  | 87.83% and 92.92% | 100% | 51.11% and 79.02% | 225 and 143

same assay, conditions: human, 12 h, 10 µM, compound concentration 10 uM

Compound | Population Apoptotic (%) | Population Fragmented Nuclei (%) | Population Hoechst High Intensity Objects (%) | Population Membrane Permeable-Phenotype (%) | Population Mitotic Cells (%) | Population Normal (%) | Population Pyknosed Nuclei (%) | Population Tubulin-Different-Phenotype (%) | Total Cell Count | Population Healthy Nuclei (%)
CC(C)[C@H](C(=O)Nc1ccc(C(=O)NO)cc1)c1ccccc1 [AR-42] | 11.02% and 12.75% | 2.96% and 3.72% | 0.37% and 0% | 0% and 3.12% | 88.98% and 87.25% | 99.63% and 100% | 43.7% and 79.26% | 5.56% and 9.38% | 271 and 188 | 
O=C(Nc1c[nH]nc1-c1nc2cc(CN3CCOCC3)ccc2[nH]1)NC1CC1 [AT-9283] | 9.66% and 13.57% | 1.6% and 0.63% | 0% | 0% and 11.76% | 90.34% and 86.43% | 100% | 70.4% and 88.61% | 20% and 35.29% | 250 and 158 | 28% and 10.76%

same assay, conditions: human, 24 h, 1 µM, compound concentration 1 uM

Compound | Population Apoptotic (%) | Population Fragmented Nuclei (%) | Population Healthy Nuclei (%) | Population Hoechst High Intensity Objects (%) | Population Membrane Permeable-Phenotype (%) | Population Mitochondria Different-Phenotype (%) | Population Mitotic Cells (%) | Population Normal (%) | Population Pyknosed Nuclei (%) | Population Tubulin-Different-Phenotype (%)
CC(C)[C@H](C(=O)Nc1ccc(C(=O)NO)cc1)c1ccccc1 [AR-42] | 31.4% and 16.41% | 3.26% and 2.2% | 63.86% and 27.47% | 0% | 0.43% and 0% | 22.55% and 10% | 68.6% and 83.59% | 100% | 32.88% and 70.33% | 18.3% and 14%
O=C(Nc1c[nH]nc1-c1nc2cc(CN3CCOCC3)ccc2[nH]1)NC1CC1 [AT-9283] | 21.74% and 12.8% | 4.26% and 2.61% |  | 0.35% and 0% | 0% and 4.17% | 18.06% and 0% | 78.26% and 87.2% | 99.65% and 100% | 40.78% and 81.7% | 17.42% and 16.67%

same assay, conditions: human, 24 h, 1 µM, compound concentration 1 uM

Compound | Total Cell Count
CC(C)[C@H](C(=O)Nc1ccc(C(=O)NO)cc1)c1ccccc1 [AR-42] | 368 and 182
O=C(Nc1c[nH]nc1-c1nc2cc(CN3CCOCC3)ccc2[nH]1)NC1CC1 [AT-9283] | 283 and 153

same assay, conditions: human, 24 h, 10 µM, compound concentration 10 uM

Compound | Population Apoptotic (%) | Population Fragmented Nuclei (%) | Population Healthy Nuclei (%) | Population Hoechst High Intensity Objects (%) | Population Membrane Permeable-Phenotype (%) | Population Mitochondria Different-Phenotype (%) | Population Mitotic Cells (%) | Population Normal (%) | Population Pyknosed Nuclei (%) | Population Tubulin-Different-Phenotype (%)
CC(C)[C@H](C(=O)Nc1ccc(C(=O)NO)cc1)c1ccccc1 [AR-42] | 25.32% and 20.83% | 1.5% and 2.78% | 68.8% and 30.56% | 0% and 0.55% | 1.09% and 1.82% | 14.21% and 14.55% | 74.68% and 79.17% | 100% and 99.45% | 29.7% and 66.67% | 2.73% and 3.64%
O=C(Nc1c[nH]nc1-c1nc2cc(CN3CCOCC3)ccc2[nH]1)NC1CC1 [AT-9283] | 24.17% and 28.99% | 0.37% and 0.67% |  | 0.37% and 0% | 1.79% and 0% |  | 75.83% and 71.01% | 99.63% and 100% | 78.73% and 92.62% | 33.93% and 40%

same assay, conditions: human, 24 h, 10 µM, compound concentration 10 uM

Compound | Total Cell Count
CC(C)[C@H](C(=O)Nc1ccc(C(=O)NO)cc1)c1ccccc1 [AR-42] | 266 and 181
O=C(Nc1c[nH]nc1-c1nc2cc(CN3CCOCC3)ccc2[nH]1)NC1CC1 [AT-9283] | 269 and 149

same assay, conditions: human, 48 h, 1 µM, compound concentration 1 uM

Compound | Population Apoptotic (%) | Population Fragmented Nuclei (%) | Population Healthy Nuclei (%) | Population Hoechst High Intensity Objects (%) | Population Membrane Permeable-Phenotype (%) | Population Mitochondria Different-Phenotype (%) | Population Mitotic Cells (%) | Population Normal (%) | Population Pyknosed Nuclei (%) | Population Tubulin-Different-Phenotype (%)
CC(C)[C@H](C(=O)Nc1ccc(C(=O)NO)cc1)c1ccccc1 [AR-42] | 38.66% and 18.09% | 3.58% and 2.58% | 60.9% and 36.77% | 1.18% and 0% | 0.49% and 3.51% | 58.33% and 29.82% | 61.34% and 81.91% | 98.82% and 100% | 35.52% and 60.65% | 21.57% and 47.37%
O=C(Nc1c[nH]nc1-c1nc2cc(CN3CCOCC3)ccc2[nH]1)NC1CC1 [AT-9283] | 44.44% and 22.06% | 2.23% and 0% | 80.17% and 46.03% | 0% and 0.79% | 3.83% and 1.72% | 49.13% and 22.41% | 55.56% and 77.94% | 100% and 99.21% |  | 

same assay, conditions: human, 48 h, 1 µM, compound concentration 1 uM

Compound | Total Cell Count
CC(C)[C@H](C(=O)Nc1ccc(C(=O)NO)cc1)c1ccccc1 [AR-42] | 339 and 155
O=C(Nc1c[nH]nc1-c1nc2cc(CN3CCOCC3)ccc2[nH]1)NC1CC1 [AT-9283] | 358 and 127

same assay, conditions: human, 48 h, 10 µM, compound concentration 10 uM

Compound | Population Apoptotic (%) | Population Fragmented Nuclei (%) | Population Healthy Nuclei (%) | Population Hoechst High Intensity Objects (%) | Population Membrane Permeable-Phenotype (%) | Population Mitochondria Different-Phenotype (%) | Population Mitotic Cells (%) | Population Normal (%) | Population Pyknosed Nuclei (%) | Population Tubulin-Different-Phenotype (%)
CC(C)[C@H](C(=O)Nc1ccc(C(=O)NO)cc1)c1ccccc1 [AR-42] | 22.22% and 36.27% | 2.93% and 2.55% | 66.95% and 32.48% | 0.42% and 0% | 5% and 3.92% | 22.5% and 11.76% | 77.78% and 63.73% | 99.58% and 100% | 30.13% and 64.97% | 9.38% and 15.69%
O=C(Nc1c[nH]nc1-c1nc2cc(CN3CCOCC3)ccc2[nH]1)NC1CC1 [AT-9283] | 52.36% and 56.2% | 1.67% and 2.67% |  | 0.83% and 0% | 0% | 88.89% and 55.56% | 47.64% and 43.8% | 99.17% and 100% | 79.58% and 91.33% | 24.44% and 55.56%

same assay, conditions: human, 48 h, 10 µM, compound concentration 10 uM

Compound | Total Cell Count
CC(C)[C@H](C(=O)Nc1ccc(C(=O)NO)cc1)c1ccccc1 [AR-42] | 240 and 157
O=C(Nc1c[nH]nc1-c1nc2cc(CN3CCOCC3)ccc2[nH]1)NC1CC1 [AT-9283] | 242 and 150

Reference: ChEMBL document CHEMBL5724801, “EUbOPEN Chemogenomics Library - Multiplex” (2024)
